Results on five compounds are retold here after ChEMBL document CHEMBL1151957, “Design and synthesis of novel C14-hydroxyl substituted triptolide derivatives as potential selective antitumor agents” (J Med Chem, 2009).

Calls of active or inactive are those of the source. The calls are words filed in the database; no cut-off is given here.

Holding throughout (type): functional, cell-based
Experiment [1] deals with PC-3. The experiment can be described thus: Cytotoxicity against human PC3 cells by SRB assay. The procedure, abridged: (§1)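 Cells grown in RPMI 1640 with 10% heat-inactivated FBS, 2 mmol/L glutamine, 10 mmol/L HEPES pH 7.4, 5% CO2, 37 °C; MCF-7/ADR also given 1 mmol/L pyruvate and 0.01 mg/mL insulin. Treated in triplicate with graded concentrations for 72 h at 37 °C, read by SRB. IC50 (50% growth inhibition vs control) by logit method; three independent experiments.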

The test system of experiment [2] is MDA-MB-468. The experiment can be described thus: Cytotoxicity against human MDA-MB-468 cells by SRB assay. The gist of the method: as §1
In experiment [3] the test system is SK-OV-3. Briefly: Cytotoxicity against human SKOV3 cells by SRB assay. The procedure, abridged:
as §1

Experiment [4] concerns MDR. The experiment can be described thus: Cytotoxicity against multidrug-resistant human KB/VCR cells by SRB assay in presence of MDR reversing agent verapamil. The procedure, abridged:
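KB/VCR cells exposed to test agents together with the MDR reversal agent verapamil. Growth inhibition was read by SRB assay after 72 h treatment; each point is the mean of three independent experiments.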

For the compound `CC(C)[C@]12O[C@H]1[C@@H]1O[C@]13[C@]1(O[C@H]1C[C@H]1C4=C(CC[C@@]13C)C(=O)OC4)[C@]2(O)CO`, the IC50 in experiment [1], in experiment [2] and in experiment [3] was above 100000 nM throughout.

On to `CC(C)[C@]12O[C@H]1[C@@H]1O[C@]13[C@]1(O[C@H]1C[C@H]1C4=C(CC[C@@]13C)C(=O)OC4)[C@@]21CO1`, for which the IC50 in experiment [1] amounted to 2700 nM; in experiment [2], 1920 nM; in experiment [3], 1560 nM.

For the compound `CC(C)[C@]12O[C@H]1[C@@H]1O[C@@]13[C@@]1(C)CCC4=C(COC4=O)[C@]1(O)C[C@@H]1O[C@@]13[C@]21CO1`, the IC50 in experiment [1] came to 7340 nM; in experiment [2] it was 2370 nM; in experiment [3], 1860 nM.

For the compound `CC[C@]1(O)C[C@H]2CN(CCc3c([nH]c4ccccc34)[C@@](C(=O)OC)(c3cc4c(cc3OC)N(C=O)[C@H]3[C@@](O)(C(=O)OC)[C@H](OC(C)=O)[C@]5(CC)C=CCN6CC[C@]43[C@@H]65)C2)C1`, the outcome in experiment [4] was Active.

Regarding `CC(C)[C@]12O[C@H]1[C@@H]1O[C@]13[C@]1(O[C@H]1C[C@H]1C4=C(CC[C@@]13C)C(=O)OC4)[C@H]2O` [EPITRIPTOIIDE], the IC50 is 1600 nM in experiment [1], 1320 nM in experiment [2] and 790 nM in experiment [3].
